Laboratory results from ChEMBL document CHEMBL4825712.
The source made the active and inactive calls. The rule behind the calls is not given here.

Columns and labels:
Influenza A virus [1] = assay: Antiviral activity against Influenza A virus A/WSN/33(H1N1)-PB2-Nanoluc virus infected in human A549 cells assessed as decrease in Nano-luc pretreated for 2 hr followed viral infection incubated for 24 hrs by Nano-Glo luminescence assay; format: functional, organism-based; details: A/WSN/1933(H1N1)
Summary of the method: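 A549 cells were treated with a range of compound concentrations for 2 h, then infected with WSN-PB2-Nanoluc (NanoLuc fused to PB2) at MOI 0.02 for 24 h. Cells were lysed in Renilla lysis buffer and luminescence read with Nano-Glo substrate on equal lysate volumes. IC50 was derived from the dose-response.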

A549 = assay: Cytotoxicity against human A549 cells by MTT assay; format: cell-based
Summary of the method: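 MTT assay run according to the manufacturer's instructions, concurrently with NP immunostaining of infected A549 cultures.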

Influenza A virus [2] = assay: Antiviral activity against Influenza A virus A/WSN/33(H1N1) infected in human A549 cells assessed as viral replication measured after 24 hrs by immunofluorescence microscopy; format: functional, organism-based; details: A/WSN/1933(H1N1); for IC50: A549, 24 h; for IC90: A549, time 24 hrs
Summary of the method: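 A549 cells were infected with A/WSN/33 at MOI 0.01 for 24 h, then fixed in 4% formaldehyde and permeabilized with 0.1% Triton X-100. They were immunostained for NP with an Alexa-488 secondary plus DAPI and imaged on an image cytometer. Percent infection = NP-positive cells divided by total cells.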

Influenza A virus [3] = assay: Antiviral activity against Influenza A virus A/WSN/33(H1N1) infected in human A549 cells assessed as reduction in M mRNA level at 1 uM treated 1 hr after viral infection by smRNA FISH followed by fluorescence microscopy; format: functional, organism-based; details: A/WSN/1933(H1N1)
Summary of the method: (§1)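 A549 cells received 1 μM compound either 1 h before infection or 1 h after infection. Infection was with WSN at MOI 2 for 8 h. Viral M mRNA was detected by smRNA-FISH and fluorescence microscopy.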

Influenza A virus [4] = assay: Antiviral activity against Influenza A virus A/WSN/33(H1N1) infected in human A549 cells assessed as reduction in M mRNA level by smRNA FISH followed by fluorescence microscopy; format: functional, organism-based; details: A/WSN/1933(H1N1)
Summary of the method: (§2)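 A549 cells on gelatin-coated coverslips were infected with WSN at MOI 2 for 8 h. Cells were fixed in 4% PFA, held in 70% ethanol for 12 h at 4 °C, and hybridized with M, HA or NS smRNA-FISH probes at 37 °C for 4 h. After a formamide/SSC wash, nuclei were stained with Hoechst and imaged by fluorescence microscopy.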

Influenza A virus [5] = assay: Antiviral activity against Influenza A virus wild-type A/WSN/1933 (H1N1) infected in human A549 cells assessed as log reduction in viral titer at 25 uM by standard plaque assay; format: functional, organism-based
Summary of the method: (§3)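 A549 cells were infected in the absence or presence of 25 μM compound. For A/WSN/1933 the MOI was 0.01 and infection ran 24 h. For A/Panama/1999 the MOI was 0.1 and infection ran 48 h. Viral titers were determined by standard plaque assay.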

Influenza A virus [6] = assay: Antiviral activity against Influenza A virus A/Wyoming/03/2003 (H3N2) infected in human A549 cells assessed as reduction in infected cells up to 25 uM pretreated for 1 hr; format: functional, organism-based; details: dose microM <=25, time 1.0 hrs
Influenza A virus [7] = assay: Antiviral activity against Influenza A virus A/Vietnam/2506/2004 (H5N1) infected in human A549 cells assessed as log reduction in viral titer at 25 uM by standard plaque assay; format: functional, organism-based
Influenza A virus [8] = assay: Antiviral activity against Influenza A virus A/WSN/33(H1N1) infected in human A549 cells assessed as reduction in NS mRNA level by smRNA FISH followed by fluorescence microscopy; format: functional, organism-based; details: A/WSN/1933(H1N1); summary of the method: as §2
Influenza A virus [9] = assay: Antiviral activity against Influenza A virus A/Panama/1999 (H3N2) infected in human A549 cells assessed as log reduction in viral titer at 25 uM by standard plaque assay; format: functional, organism-based; summary of the method: as §3
Influenza A virus [10] = assay: Antiviral activity against Influenza A virus A/WSN/33(H1N1) infected in human A549 cells assessed as reduction in M1 mRNA level by qRT-PCR analysis; format: functional, organism-based; details: A/WSN/1933(H1N1)
Summary of the method: (§4)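 A549 cells were pretreated for 1 h with 0.5 or 1 μM compound or 0.1% DMSO. They were then infected with A/WSN/33 at MOI 2 for 8 h with compound still present. Total RNA was isolated, reverse transcribed and analysed by qPCR for viral HA, NS1, M1 and M2 mRNA. Three independent experiments; mean ± SD.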

Influenza A virus [11] = assay: Antiviral activity against Influenza A virus A/WSN/33(H1N1)-PB2-Nanoluc virus infected in human HCT-116 cells assessed as decrease in Nano-luc at 1 uM pretreated for 1 hr followed viral infection incubated for 24 hrs by Nano-Glo luminescence assay; format: functional, organism-based; details: A/WSN/1933(H1N1)
Influenza A virus [12] = assay: Antiviral activity against Influenza A virus A/WSN/33(H1N1) infected in human A549 cells assessed as reduction in HA level at 1 uM pretreated for 8 hrs measured by Western blot analysis; format: functional, organism-based; details: A/WSN/1933(H1N1)
Summary of the method: (§5)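 A549 cells were pretreated with 1 μM compound or 0.1% DMSO, then infected with A/WSN/33 at MOI 2 for 8 h. Lysates were analysed by western blot for viral proteins, with β-actin as loading control. Three independent experiments.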

Influenza A virus [13] = assay: Antiviral activity against Influenza A virus A/WSN/33(H1N1) infected in human A549 cells assessed as reduction in NP level at 1 uM pretreated for 8 hrs measured by Western blot analysis; format: functional, organism-based; details: A/WSN/1933(H1N1); summary of the method: as §5
Influenza A virus [14] = assay: Antiviral activity against Influenza A virus A/WSN/33(H1N1) infected in human A549 cells assessed as reduction in HA mRNA level by smRNA FISH followed by fluorescence microscopy; format: functional, organism-based; details: A/WSN/1933(H1N1); summary of the method: as §2
Influenza A virus [15] = assay: Antiviral activity against Influenza A virus A/WSN/33(H1N1) infected in human A549 cells assessed as reduction in NS1 mRNA level by qRT-PCR analysis; format: functional, organism-based; details: A/WSN/1933(H1N1); summary of the method: as §4
Influenza A virus [16] = assay: Antiviral activity against Influenza A virus A/WSN/33(H1N1) infected in human A549 cells assessed as reduction in M1 protein level at 1 uM treated 1 hr after viral infection by Western blot analysis; format: functional, organism-based; details: A/WSN/1933(H1N1)
Summary of the method: (§6)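 A549 cells received 1 μM compound 1 h before infection, or 1 h or 2 h after infection. Infection was with WSN at MOI 2 for 8 h. Lysates were analysed by western blot for viral proteins.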

Influenza A virus [17] = assay: Antiviral activity against Influenza A virus A/WSN/33(H1N1) infected in human A549 cells assessed as reduction in HA mRNA level by qRT-PCR analysis; format: functional, organism-based; details: A/WSN/1933(H1N1); summary of the method: as §4
Influenza A virus [18] = assay: Antiviral activity against Influenza A virus A/WSN/33(H1N1) infected in human A549 cells assessed as reduction in poly(A) RNA/GAPDH mRNA level at 1 uM by smRNA FISH followed by fluorescence microscopy; format: functional, organism-based; details: A/WSN/1933(H1N1)
Influenza A virus [19] = assay: Antiviral activity against Influenza A virus A/WSN/33(H1N1) infected in human A549 cells assessed as reduction in M2 mRNA level by qRT-PCR analysis; format: functional, organism-based; details: A/WSN/1933(H1N1); summary of the method: as §4
Influenza A virus [20] = assay: Antiviral activity against Influenza A virus A/WSN/33(H1N1) infected in human A549 cells assessed as reduction in NP protein level at 1 uM treated 1 hr after viral infection by Western blot analysis; format: functional, organism-based; details: A/WSN/1933(H1N1); summary of the method: as §6
[21] = target: Hemagglutinin (Influenza A virus (A/Puerto Rico/8/1934(H1N1))) (UniProt P03452); assay: Inhibition of Influenza A virus A/WSN/33(H1N1) hemagglutinin assessed as inhibition of HA-mediated chicken erythrocytes membrane fusion at 0.08 to 5 uM incubated for 30 mins pH 5 by hemolysis inhibition assay; details: Influenza A virus (A/WSN/1933(H1N1)), dose 0.08-5 µM
Chain of Hemagglutinin (Influenza A virus (A/Puerto Rico/8/1934(H1N1))) (P03452 whole entry, the tested form may be a part): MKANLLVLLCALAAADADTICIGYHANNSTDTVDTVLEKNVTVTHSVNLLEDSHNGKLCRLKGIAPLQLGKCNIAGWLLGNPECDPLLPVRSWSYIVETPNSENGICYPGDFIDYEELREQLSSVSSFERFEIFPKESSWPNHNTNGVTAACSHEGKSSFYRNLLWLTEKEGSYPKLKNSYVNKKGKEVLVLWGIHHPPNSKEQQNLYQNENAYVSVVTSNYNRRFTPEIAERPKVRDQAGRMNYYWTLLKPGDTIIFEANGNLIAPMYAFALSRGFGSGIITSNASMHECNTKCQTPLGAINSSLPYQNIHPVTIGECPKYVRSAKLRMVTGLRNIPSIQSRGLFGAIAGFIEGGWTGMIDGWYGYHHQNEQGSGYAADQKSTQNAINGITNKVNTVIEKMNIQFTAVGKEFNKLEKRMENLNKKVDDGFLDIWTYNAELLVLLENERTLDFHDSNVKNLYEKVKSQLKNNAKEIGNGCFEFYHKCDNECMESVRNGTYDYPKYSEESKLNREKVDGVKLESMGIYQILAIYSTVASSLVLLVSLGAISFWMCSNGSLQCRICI
Summary of the method: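 Chicken erythrocyte suspension was incubated on ice with WSN, with or without compound at a range of concentrations. The mixture was acidified to pH 5 and incubated at 37 °C for 30 min. NADH released by lysis was read at 340 as the fusion measure. Data are % of DMSO control; means of triplicates ± SD.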

Influenza A virus [22] = assay: Antiviral activity against Influenza A virus A/WSN/33(H1N1) infected in human Primary bronchial epithelial cells assessed as reduction in M1 mRNA level at 1 uM by qRT-PCR analysis; format: functional, organism-based; details: A/WSN/1933(H1N1), Primary bronchial epithelial cell
Influenza A virus [23] = assay: Antiviral activity against Influenza A virus A/WSN/33(H1N1) infected in human A549 cells assessed as reduction in M mRNA level at 1 uM pretreated 1 hr before viral infection by smRNA FISH followed by fluorescence microscopy; format: functional, organism-based; details: A/WSN/1933(H1N1); summary of the method: as §1
[24] = Selectivity index, ratio of CC50 for human A549 cells to IC50 for antiviral activity against Influenza A virus A/WSN/33(H1N1) infected in human A549 cells; format: toxicity, cell-based; details: read-out: Selectivity Index
Summary of the method: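 Ratio of CC50 to IC50. IC50 came from A549 cells pretreated 2 h with compound, then infected 24 h with WSN-PB2-Nanoluc at MOI 0.02 and read by Nano-Glo luminescence. CC50 was measured by CellTiter-Glo.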

Influenza A virus [25] = assay: Antiviral activity against Influenza A virus A/WSN/33(H1N1) infected in human A549 cells assessed as reduction in M1 level at 1 uM pretreated for 8 hrs measured by Western blot analysis; format: functional, organism-based; details: A/WSN/1933(H1N1); summary of the method: as §5
Influenza A virus [26] = assay: Antiviral activity against Influenza A virus A/California/07/2009 (HIN1) infected in human A549 cells assessed as reduction in infected cells up to 25 uM pretreated for 1 hr; format: functional, organism-based; details: A/California/07/2009(H1N1), dose microM <=25, time 1.0 hrs

## C#CCCC1(CCN(c2ccc(Cl)cc2C)S(=O)(=O)c2cc(Cl)ccc2Cl)N=N1
Influenza A virus [1]
  IC50: > 5 µM
A549
  CC10: > 25 µM

## CCN(c1ccccc1C)S(=O)(=O)c1cc(Cl)ccc1Cl
Influenza A virus [2]
  IC50: 0.04 µM
  IC90: 1.2 µM
Influenza A virus [3]
  Activity: Active
Influenza A virus [4]
  Activity: Active
Influenza A virus [5]
  Activity: Active
Influenza A virus [6]
  Activity: inactive
Influenza A virus [7]
  Activity: Active
A549
  CC10: > 25 µM
  CC50: > 25 µM
Influenza A virus [8]
  Activity: Active
Influenza A virus [9]
  Activity: Active
Influenza A virus [10]
  Activity: Active
Influenza A virus [11]
  IC50: 16.8 µM
Influenza A virus [12]
  Activity: Active
Influenza A virus [13]
  Activity: Active
Influenza A virus [14]
  Activity: Active
Influenza A virus [15]
  Activity: Active
Influenza A virus [16]
  Activity: Active
Influenza A virus [17]
  Activity: Active
Influenza A virus [18]
  Activity: inactive
Influenza A virus [19]
  Activity: Active
Influenza A virus [20]
  Activity: Active
[21]
  Activity: Active
Influenza A virus [22]
  Activity: Active
Influenza A virus [23]
  Activity: Active
[24]
  selectivity ratio: > 625
Influenza A virus [25]
  Activity: Active
Influenza A virus [26]
  Activity: Active

## O=S(=O)(c1cc(Cl)ccc1Cl)N1CCCc2cc(Cl)ccc21
Influenza A virus [1]
  IC50: > 5 µM
A549
  CC10: > 5 µM

## C#CCCC1(CCOC(=O)Cc2ccc(N(CC)S(=O)(=O)c3cc(Cl)ccc3Cl)cc2)N=N1
Influenza A virus [1]
  IC50: > 5 µM
A549
  CC10: > 25 µM

## CCN(C(=O)c1cc(Cl)ccc1Cl)c1ccc(Cl)cc1C
Influenza A virus [1]
  IC50: > 5 µM
A549
  CC10: > 5 µM

## CCN(c1ccc(F)cc1F)S(=O)(=O)c1cc(Cl)ccc1Cl
Influenza A virus [2]
  IC50: 0.052 µM
  IC90: 0.9 µM
Influenza A virus [6]
  Activity: inactive
A549
  CC10: > 5 µM
  CC50: > 5 µM
[24]
  selectivity ratio: > 96
Influenza A virus [26]
  Activity: Active

## CCN(c1ccc(Cl)cc1C)S(=O)(=O)c1cc(Cl)ccc1Cl
Influenza A virus [2]
  IC50: 0.034 µM
  IC90: 0.5 µM
Influenza A virus [6]
  Activity: Active
A549
  CC10: > 5 µM
  CC50: > 5 µM
[24]
  selectivity ratio: > 147
Influenza A virus [26]
  Activity: Active

## O=S(=O)(c1cc(Cl)ccc1Cl)N1CCc2cc(Cl)ccc21
Influenza A virus [1]
  IC50: > 5 µM
A549
  CC10: > 5 µM

## C#CCN(c1cccc(N=[N+]=[N-])c1)S(=O)(=O)c1cc(Cl)ccc1Cl
Influenza A virus [1]
  IC50: 136 µM
A549
  CC10: > 25 µM
